MOR-DOR ag: agonists of OPRM1-OPRD1 heterodimerization, primary screen, cell-based, luminescence. activation, % at 9.3 µM. cells. Mu-type opioid receptor (Homo sapiens) + Delta-type opioid receptor (Homo sapiens), …. 340,000 compounds, 0.3% hits; in the data active = activation above about 18%
Target sequence (P35372 whole entry, looked up): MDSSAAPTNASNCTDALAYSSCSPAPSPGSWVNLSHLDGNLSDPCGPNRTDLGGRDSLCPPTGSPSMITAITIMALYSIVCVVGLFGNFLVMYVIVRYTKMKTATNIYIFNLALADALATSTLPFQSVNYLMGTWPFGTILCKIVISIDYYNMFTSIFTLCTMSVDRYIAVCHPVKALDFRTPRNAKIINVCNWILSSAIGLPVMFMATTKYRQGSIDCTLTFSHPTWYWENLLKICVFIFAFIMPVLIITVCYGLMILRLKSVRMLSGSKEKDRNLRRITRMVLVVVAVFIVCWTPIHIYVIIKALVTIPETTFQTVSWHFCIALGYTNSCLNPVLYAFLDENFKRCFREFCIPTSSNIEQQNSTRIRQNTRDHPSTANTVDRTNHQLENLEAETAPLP
Target sequence (P41143 whole entry, looked up): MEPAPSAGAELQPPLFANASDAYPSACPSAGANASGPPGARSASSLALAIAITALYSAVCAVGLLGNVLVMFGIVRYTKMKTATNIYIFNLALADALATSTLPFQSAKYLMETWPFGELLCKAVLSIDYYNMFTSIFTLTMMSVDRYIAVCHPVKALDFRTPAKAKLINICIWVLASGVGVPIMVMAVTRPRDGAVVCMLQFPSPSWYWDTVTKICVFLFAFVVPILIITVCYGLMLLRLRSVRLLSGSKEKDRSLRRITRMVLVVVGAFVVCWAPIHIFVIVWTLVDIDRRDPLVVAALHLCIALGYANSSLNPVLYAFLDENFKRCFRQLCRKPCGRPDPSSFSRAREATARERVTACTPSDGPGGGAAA
HTR5A inv ag: HTR5A inverse agonists in luminescence cell assay, primary screen, counter-screen for OPRM1-OPRD1 heterodimer inverse agonist project, full-deck HTS; inhibition, % at 9.3 µM; HTR5A cell line, inverse agonism; AID 504634, 2011; 340,000 compounds, 0.083% hits; in the data active = inhibition mostly above about 23%, no sharp cut-off; inactive = mostly below about 18%
Arrestin-AP2 inh: inhibitors of beta-arrestin/AP2 binding, primary screen, biochemical, GPCR trafficking, flow cytometry; beta-arrestin 1 C-terminal peptide binding to AP2 beta2-adaptin appendage (human); FITC-arrestin peptide / GST-AP2 beads; AP2 beta2 appendage carries R879A mutation; inhibition, % at 10 µM; 340,000 compounds, 0.31% hits; AID 504490, 2011;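 active = inhibition above a set limit, near 3 SD of compounds lacking own fluorescence, cut at about 54% in these data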
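test system = AP2 appendage R879A on GSH beads | buffer or medium = PBS plus Tween 20 (0.05%) and BSA (0.1%) | incubation = 12 min plus 1 h, RT | detection = bead flow cytometry, FITC channel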
DAGLB inhibitor: DAGLB lipase inhibitors, primary screen, biochemical, fluorescence, HTS; Diacylglycerol lipase-beta (Homo sapiens), Q8NCG7; HEK293T DAGLB membrane lysate, EnzChek fluorogenic substrate; inhibition, % at 5.17 µM; 340,000 compounds, 0.059% hits; AID 504411, 2011; in the data active = inhibition above about 34%
HTR5A ag ctr: HTR5A agonists in luminescence cell assay, primary screen, counter-screen for OPRM1-OPRD1 heterodimer agonist project, full-deck HTS | cell-based | activation, % at 9.3 µM | 340,000 compounds, 0.61% hits; in the data active = activation mostly above about 9.5%, no sharp cut-off; inactive = mostly below about 7.6%
OPRM1-OPRD1 inv: inverse agonists of MOR-DOR heterodimerization, primary screen, cell-based, luminescence; Mu-type opioid receptor (Homo sapiens) + Delta-type opioid receptor (Homo sapiens), …; cell-based MOR-DOR heterodimer luminescence, inverse agonism; inhibition, % at 9.3 µM; 340,000 compounds, 0.21% hits; in the data active = inhibition above about 22%, passing the limit was not always enough
Arr AP2 CP1: inhibitors of arrestin peptide binding to AP2, confirmation, biochemical, cherry pick 1, flow cytometry beads | inhibition, % at 10 µM | AID 504908, 2011 | shares compounds with Arrestin-AP2 inh | 1,300 compounds, 2% hits | GST-AP2 beads, FITC arrestin peptide binding; GST-fused beta2-adaptin appendage, R879A mutant;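 active = inhibition above a set limit, roughly 3 SD of non-fluorescent compound noise, cut at about 38% in these data; inactive = inhibition at or below that limit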;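 also: loss of bead fluorescence from 50 nM FITC arrestin peptide bound to appendage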
GST-FITC bead: GST-fluorescein capture on glutathione beads, confirmation, artefact control for arrestin-AP2 inhibitor project, biochemical, cherry pick 1, flow cytometry; shares compounds with Arrestin-AP2 inh; GST-fluorescein binding to GSH beads, fluorescence, counter-screen; inhibition, % at 10 µM; 1,300 compounds, 2% hits;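 active = inhibition above 50%, about 3 SD of the inhibition seen with non-fluorescent compounds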;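 also: fluorescein maleimide labelled GST captured on 4 micron glutathione beads; higher means more loss of bead fluorescence from quenching or blocked binding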
Each line names hits and unclear results; the compound was inactive in the other large screens (follow-up assays come after a bar, where shown). Sampled rows, rich in hits. Any-hit rate of the full collection: about 1.4%.

O=C(Oc1ccc(-c2nnco2)cc1)c1cc(S(=O)(=O)N2CCOCC2)ccc1F	none (no result: MOR-DOR ag, HTR5A inv ag, Arrestin-AP2 inh, HTR5A ag ctr, OPRM1-OPRD1 inv)
COc1cc(C(=O)Nc2ccccc2N2CCN(S(C)(=O)=O)CC2)cc(OC)c1OC	none
COC(=O)c1[nH]c2ccc(C)cc2c1NC(=O)Nc1ccc(OC)cc1	none
COc1cc(C#N)c(N=C(SCC#N)N2CCOCC2)cc1OC	Arrestin-AP2 inh 59.0 | Arr AP2 CP1 inactive | GST-FITC bead inactive
Cc1ccc(NC(=O)CN(C)C(=O)C2CSC3(C)CCC(=O)N23)cc1 (stereo unspecified)	none (no result: MOR-DOR ag, HTR5A inv ag, Arrestin-AP2 inh, HTR5A ag ctr, OPRM1-OPRD1 inv)
CCOc1ccccc1OCCC(=O)Nc1ccc2c(c1)OCO2	none | Arr AP2 CP1 inactive | GST-FITC bead inactive
Cc1c(NCc2cc(Cl)cc(Cl)c2O)c(=O)n(-c2ccccc2)n1C	none
C[C@]12c3[nH]c4ccc(Cl)cc4c3CCN1C(=O)[C@@H](CC(=O)NCc1ccco1)C[C@@H]2C(=O)N1CCCCC1	none
C#CCN(C[C@H]1[C@H](OC(=O)Nc2c(C)noc2C)[C@H](OC(=O)Nc2c(C)noc2C)C[C@@H](C(=O)OC)[C@H]1C(=O)OC)S(=O)(=O)c1ccc(C)cc1	none (no result: MOR-DOR ag, HTR5A inv ag, Arrestin-AP2 inh, HTR5A ag ctr, OPRM1-OPRD1 inv)
Cc1cc(-c2ccc(C(C)C)c(S(=O)(=O)N3CCC(C)CC3)c2)on1	Arrestin-AP2 inh 57.6 | Arr AP2 CP1 inactive | GST-FITC bead inactive
O=C(NCc1ccc(Cl)cc1)C1CCN(S(=O)(=O)c2cccc3nonc23)CC1	Arrestin-AP2 inh 108.8 | Arr AP2 CP1 inactive | GST-FITC bead 51.9
CC1Cc2ccccc2N1C(=O)C(C)n1cc(C(F)(F)F)cc(Cl)c1=O (stereo unspecified)	Arrestin-AP2 inh 68.8 | Arr AP2 CP1 inactive | GST-FITC bead inactive
O=C(Nc1ccc(NC(=O)c2cccs2)c(Cl)c1)c1cccs1	Arrestin-AP2 inh 54.9 | Arr AP2 CP1 inactive | GST-FITC bead inactive
O=C(COc1ccc(F)cc1)Nc1ccc2c(c1)OCCO2	none
CCC[C@@H](NS(=O)(=O)c1ccc(C)cc1)C(=O)Oc1ccc2c3c(c(=O)oc2c1)CCC3	Arrestin-AP2 inh 56.5 | Arr AP2 CP1 inactive | GST-FITC bead inactive
O=S(=O)(NCCOc1ccccc1F)c1ccc(Cl)cc1F	Arrestin-AP2 inh 59.6 | Arr AP2 CP1 inactive | GST-FITC bead inactive
CCOC(=O)C1(Cc2cccc(Cl)c2)CCCN(C(=O)c2cn[nH]c2)C1 (stereo unspecified)	Arrestin-AP2 inh 66.8 | Arr AP2 CP1 inactive | GST-FITC bead inactive
CC[C@]12c3[nH]c4cc(-c5ccco5)ccc4c3CCN1C(=O)[C@@H](CC(=O)NCc1ccco1)C[C@@H]2C(=O)N1CCN(C(=O)c2ccco2)CC1	none
CC(=O)c1ccc(OCCCC(=O)Nc2ccc3c(c2)OCCO3)cc1	none | Arr AP2 CP1 inactive | GST-FITC bead inactive
CCc1nnc(N2CCN(c3ncnc4c3oc3ccccc34)CC2)s1	none
COc1cc(CC(=O)OCC(=O)N2CCCCC2)cc(OC)c1OC	Arrestin-AP2 inh 57.8 | Arr AP2 CP1 inactive | GST-FITC bead inactive
CCC(=O)c1ccc(OCC(=O)Nc2ccc3c(c2)OCCO3)cc1	none | Arr AP2 CP1 inactive | GST-FITC bead inactive
CC1Cc2ccccc2N1S(=O)(=O)c1cccc(C(=O)NC2CC2)c1 (stereo unspecified)	Arrestin-AP2 inh 88.5 | Arr AP2 CP1 inactive | GST-FITC bead inactive
Cc1ccc(OCCC(=O)Nc2ccc3c(c2)OCCCO3)cc1	none | Arr AP2 CP1 inactive | GST-FITC bead inactive
O=C(N/C(=C/c1ccc(F)cc1)C(=O)N1CCOCC1)c1ccco1	none (no result: MOR-DOR ag, HTR5A inv ag, Arrestin-AP2 inh, HTR5A ag ctr, OPRM1-OPRD1 inv)
COc1cc(C2c3cc4c(cc3OC(Nc3ccc(C(=O)O)cc3)C2C)OCO4)cc(OC)c1OC (stereo unspecified)	none
Cc1cc(Cl)ccc1NC(=O)CCC(=O)N/N=C/c1cc([N+](=O)[O-])ccc1O	Arrestin-AP2 inh 105.4 | Arr AP2 CP1 inactive | GST-FITC bead inactive
COc1ccc(NS(=O)(=O)c2ccc(C(=O)N(C)Cc3cccs3)cc2)cc1	none
COc1ccc(S(=O)(=O)c2ccc(OCC3CO3)cc2)cc1 (stereo unspecified)	Arrestin-AP2 inh 64.2 | Arr AP2 CP1 inactive | GST-FITC bead inactive
Cc1cccc(OC(C)C(=O)Nc2ccc3c(c2)OCCO3)c1 (stereo unspecified)	none | Arr AP2 CP1 inactive | GST-FITC bead inactive
COc1ccc(-c2csc(NC(=S)NC(=O)/C=C/c3ccco3)n2)cc1Br	Arrestin-AP2 inh 87.7 (no result: MOR-DOR ag, HTR5A inv ag, DAGLB inhibitor, HTR5A ag ctr, OPRM1-OPRD1 inv) | Arr AP2 CP1 inactive | GST-FITC bead inactive
COc1ccccc1C#Cc1cnc2c(c1)C(=O)N([C@H](C)CO)C[C@@H](C)[C@@H](CN(C)C(=O)c1ccc3c(c1)OCO3)O2	none (no result: MOR-DOR ag, HTR5A inv ag, Arrestin-AP2 inh, HTR5A ag ctr, OPRM1-OPRD1 inv)
O=C(Oc1ccc[nH]c1=O)C1CC1	none (no result: MOR-DOR ag, HTR5A inv ag, Arrestin-AP2 inh, HTR5A ag ctr, OPRM1-OPRD1 inv)
Cc1ccccc1C(=O)N1CCC(C(=O)Nc2ccc(S(=O)(=O)N3C(C)CCCC3C)cc2)CC1 (stereo unspecified)	none
COc1ccc(S(=O)(=O)N(C)C[C@@H]2Oc3cc(C#CC4CCCCC4)ccc3S(=O)(=O)N([C@@H](C)CO)C[C@@H]2C)cc1	none (no result: MOR-DOR ag, HTR5A inv ag, Arrestin-AP2 inh, HTR5A ag ctr, OPRM1-OPRD1 inv)
CCCSc1nc(N)nc2c1ncn2C1OC(CO)C(O)C1O (stereo unspecified)	none
COc1ccccc1OCC(=O)Nc1ccc(S(=O)(=O)N(C)c2ccccc2)cc1	none
Cc1ccc(S(=O)(=O)N2CCCCC2)cc1NCC(=O)Nc1ccc(Br)cc1F	none (no result: MOR-DOR ag, HTR5A inv ag, Arrestin-AP2 inh, HTR5A ag ctr, OPRM1-OPRD1 inv)
CN(C)c1ccc(/C=N/NC(=O)C(O)(c2ccccc2)c2ccccc2)o1	Arrestin-AP2 inh 61.1 | Arr AP2 CP1 inactive | GST-FITC bead inactive
CCc1nnc(NC(=O)Cc2cc(OC)c(OC)c(OC)c2)s1	Arrestin-AP2 inh 70.8 | Arr AP2 CP1 inactive | GST-FITC bead inactive
COc1ccc(CNC(=O)[C@H](C)NC(=O)C2CC(=O)N(c3ccc4c(c3)OCO4)C2)cc1 (stereo partly specified)	Arrestin-AP2 inh 54.8 | Arr AP2 CP1 inactive | GST-FITC bead inactive
CC(OC(=O)c1ccncc1)C(=O)Nc1cccc(Cl)c1 (stereo unspecified)	Arrestin-AP2 inh 80.5 | Arr AP2 CP1 inactive | GST-FITC bead inactive
CCn1c(=O)n(CC(=O)Nc2cccc(OC)c2)c(=O)c2ccccc21	none | Arr AP2 CP1 inactive | GST-FITC bead inactive
CC(=O)N/N=C\c1ccccc1OC/C=C/c1ccccc1	Arrestin-AP2 inh 57.6 | Arr AP2 CP1 inactive | GST-FITC bead inactive

Source: PubChem BioAssay
